Key:
[1] = Cytotoxicity assay using cell-counting kit-8; assay type: cell-based
Method in brief: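 HeLa cells (5 × 10³) exposed to dye-labelled (Alexa Fluor 647) tripeptides carrying perfluoroalkyl or alkyl chains for 1 h. Viability read with the CCK-8 reagent, and IC50 reported from this read-out.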

HeLa cells = assay: Cellular uptake by flow cytometry; assay type: cell-based; conditions: 150 nM peptide, 1 h, 37 °C, 5% CO2, serum-free medium, AF647 fluorescence, AF647-NEt2 control as reference

Cellular uptake efficiency (fluorescence intensity of cells, RFI) (HeLa cells): comparable cellular uptake efficiencies
Compound: C[C@H](NC(=O)CCCCCC1(C)C(=CC=CC=CC2=[N+](CCCS(=O)(=O)[O-])c3ccc(S(=O)(=O)O)cc3C2(C)C)N(CCCS(=O)(=O)O)c2ccc(S(=O)(=O)O)cc21)C(=O)N[C@@H](CC(=O)Nc1ccc(C(F)(F)C(F)(F)C(F)(F)C(F)(F)C(F)(F)C(F)(F)C(F)(F)C(F)(F)F)cc1)C(=O)N[C@@H](Cc1ccccc1)C(N)=O (some centres unmarked) [AF647-RF-tripeptide (RF = C8F17)]
IC50 [1]: 41 ± 9 µM
